In all, about 2,500 compounds went through this assay and about 460 (18%) were called active. Only a sample is shown. Unmarked numbers belong to inactive results.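 The calls were made as follows: active = mean activation above a cutoff of low control average plus 3 SD from the earlier screen (cut at about 12% in these data); inactive = the rest.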
Assay: IANBD-channel fluorescence artefacts in buffer – biochemical, artefact control for cardiac RTF calcium sensitizer project, confirmation (AID 504382)
Conditions: IANBD fluorescence interference counterscreen, EC20 Ca2+, at 7.2 µM, stronger effect = higher value, scaled: EC20 calcium 0, EC100 calcium 100
Procedure, shortened: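 timing = compound incubation 15 min at 25 °C before fluorescence reading | technique = fluorescence at 480 nm excitation, 540 nm emission | evaluation = interference relative to controls | replication = triplicate wells per compound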

Row | Structure (SMILES) | fluorescence artifact activation
1 | O=c1c(/C=C(\O)c2ccc(F)cc2)nc2ccccc2n1-c1ccccc1 | 0.04%
2 | CSc1ccc(Cl)c(C(=O)NNC(=O)c2csc(N3CCOCC3)n2)c1 | 2.41%
3 | Nc1ccc2nc(-c3ccccc3)cnc2c1 | 26.1% (active)
4 | Clc1ccccc1/C=N/NC1=Nc2cccc3cccc1c23 | 0.08%
5 | O=C(CN1CCc2ccccc2C1)Nc1cc(S(=O)(=O)N2CCOCC2)ccc1N1CCOCC1 | 0.07%
6 | Cc1c2ccccc2nc2c(F)c(N(C)C)c(F)c(F)c12 | 0.16%
7 | CCCCNC(=O)COC(=O)c1c2c(nc3ccccc13)/C(=C\c1cccs1)CC2 | 1.6%
8 | C(=N\c1nc2ccccc2n1CCN1CCOCC1)/c1cccs1 | -0.03%
9 | CCc1nc(Nc2ccc(O)cc2)c2oc3ccccc3c2n1 | 20.3% (active)
10 | Brc1ccc(-c2noc(-c3ccccn3)n2)o1 | 0.61%
11 | COc1ccc(OCC(=O)OCCNC(=O)c2cccnc2)cc1 | 0.14%
12 | CCCc1ccc(OCc2ccc(C(=O)NN)o2)c(OC)c1 | -0.08%
13 | CN1CCN(CCOc2ccc(Cc3ccccc3)cc2)CC1 | 0.23%
14 | CCC1(C)COC(c2ccc(OC)c(OC)c2)OC1 (centres undefined) | 0.06%
15 | COc1ccc(N2C(N)=NC(N)=NC2(C)C)cc1 | -0.01%
16 | C[C@H](CO)N1C[C@H](C)[C@@H](CN(C)C(=O)Nc2ccccc2)Oc2ccc(NC(=O)Nc3ccc4c(c3)OCO4)cc2C1=O | -0.07%
17 | CCOC(=O)COn1c(=O)c(-c2cc3ccccc3o2)[n+]([O-])c2ccccc21 | -0.09%
18 | O=C(Nc1cccc2c1N(C(=O)c1ccco1)CCC2)c1ccco1 | 5.02%
19 | NC(=O)CC(NC(=O)Cc1ccc(Cl)cc1)c1ccc(N2CCN(c3ccccn3)CC2)c([N+](=O)[O-])c1 (centres undefined) | 51.4% (active)
20 | CCCNC(=O)c1ccc(N2CCC3(CC2)CC(c2cccc(Br)c2)=NO3)c(NC(=O)c2cccc(C)c2)c1 | 3.63%
21 | Cc1ccc(/C=C2/NC(=O)N(Cc3ccccc3F)C2=O)s1 | 0.1%
22 | O=C(CCc1ccc(S(=O)(=O)N2CCOCC2)cc1)OCC(=O)c1ccccc1 | 6.03%
23 | O=C(c1ccccc1)c1ccccc1C(=O)c1ccccc1 | 0.23%
24 | COc1ccc(N2CC(C(=O)Nc3nc(-c4ccccc4)c(C(C)=O)s3)CC2=O)c(OC)c1 (centres undefined) | 0.16%
25 | N#C/C(=C\N1CCN(Cc2ccc3c(c2)OCO3)CC1)c1nc2ccccc2s1 | 7.04%
26 | CCc1ccc(/C=C2/C(=O)N(C)C(=S)N2CC(=O)OC)s1 | 2.56%
27 | CCC1(CC)C(=O)Nc2ccccc21 | -0.02%

Row | Structure (SMILES) | fluorescence artifact activation
28 | CN(C)c1ccc(C=C2SC(=S)NC2=O)cc1 | 0.13%
29 | O=C1NC2=C(C(=O)CCC2)C(c2ccccc2Cl)N1 (centres undefined) | 0.2%
30 | Cc1cc(C)n2nc(SCC(=O)N(C)Cc3ccccc3)nc2n1 | -0.05%
31 | COc1ccccc1N1CCN(C(=O)c2ccc(Cn3c(=O)[nH]c4ccsc4c3=O)cc2)CC1 | 51.1% (active)
32 | CCN1C(=S)N[C@@H](CCc2ccccc2)[C@H](C(=O)OC)[C@H]1C | 20.1% (active)
33 | CC(C)CN1CCN(Cc2cccn2-c2ccc(Cl)cn2)CC1CCO (centres undefined) | 26.8% (active)
34 | Cc1ccc(N2C3=C(C(=O)CC(C)(C)C3)C(c3cn(C)nc3C)C3=C2CC(C)(C)CC3=O)cc1 | 8.85%
35 | COc1ccc(C(=O)c2sc3nc(C)cc(-c4cccs4)c3c2N)cc1OC | 0.66%
36 | Cc1ccc(C(=O)N2C(=O)C(c3ccccc3)Oc3ccccc32)cc1 (centres undefined) | 0.42%
37 | O=C(COC(=O)Cn1cnc2ccccc21)Nc1cccc2c1C(=O)c1ccccc1C2=O | 5.29%
38 | CCCc1cc(=O)oc2c3c(cc(OCC(=O)N[C@@H](CSC)C(=O)O)c12)OC(C)(C)CC3 | 14.3% (active)
39 | COc1ccc(C(=O)OC/C(O)=C(\C#N)c2nc3ccccc3[nH]2)cc1S(=O)(=O)N1CCOCC1 | 0.13%
40 | CCOC(=O)CSc1nc2c(c(=O)n(C)c(=O)n2C)n1Cc1ccccc1F | 502% (active)
41 | Cc1cc(C)c(C#N)c(SCc2nnc(-c3ccccc3)o2)n1 | 14.5% (active)
42 | COC(=O)c1sccc1NC(=O)CSCC(=O)O | 0.05%
43 | O=C(Oc1ccc2ccc(=O)oc2c1)c1cccs1 | 0.02%
44 | COc1ccc(N2CCN(c3ccc([N+](=O)[O-])cc3Cl)CC2)cc1 | 18.2% (active)
45 | Cc1ccc(NC(=O)COC(=O)/C=C/c2c(C)nn(-c3ccc(F)cc3)c2Cl)cc1F | 0.01%
46 | CNc1ccccc1C(C)(C)c1cc(C)[nH]n1 | 3.66%
47 | CCOC(=O)C1CCCN(C2=NC(=O)/C(=C/c3ccc(N(C)C)cc3)S2)C1 (centres undefined) | 0.84%
48 | COc1ccc2nc(C)cc(NCc3ccc(F)cc3)c2c1 | 0.15%
49 | O=C(NCc1nnc(SCC(=O)N2CCCCCC2)o1)c1ccco1 | 8.13%
50 | COc1ccc(OC)c(S(=O)(=O)N2CCC(C(=O)NCc3ccccn3)CC2)c1 | 1.09%
51 | O=C(O)c1ccccc1-c1ccc(/C=C2\SC(=O)N(c3ccccc3)C2=O)o1 | 0.06%
52 | CCOC(=O)c1cc2n(c1N)-c1ccccc1C2=O | 19.5% (active)
53 | CCS(=O)(=O)N1Cc2ccccc2CC1C(=O)Nc1ccc(OC)cc1OC (centres undefined) | 0.07%
54 | CCOc1c2ccc(C(=O)NCCc3cccs3)cc2nn1CC | 0.58%

Reference: PubChem BioAssay AID504382 (The Scripps Research Institute Molecular Screening Center, 2011)
